{"source": "ChEMBL document CHEMBL5113556", "about": "“Benzo[d]isoxazole Derivatives as Hypoxia-Inducible Factor (HIF)-1α Inhibitors” (ACS Med Chem Lett, 2022)", "key": {"HEK-293T [1]": {"system": "HEK-293T", "assay": "Cytotoxicity against HEK293T cells at 50 uM", "assay_type": "toxicity, cell-based", "conditions": "human", "how_it_was_run": "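Cytotoxicity was read from the Renilla signal of the dual-luciferase reporter run in HEK293T cells (24 h transfection, then 24 h compound exposure) at concentrations up to 50 μM.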"}, "[2]": {"target": "Hypoxia-inducible factor 1-alpha (Homo sapiens, UniProt Q16665)", "sequence (Q16665 whole entry)": "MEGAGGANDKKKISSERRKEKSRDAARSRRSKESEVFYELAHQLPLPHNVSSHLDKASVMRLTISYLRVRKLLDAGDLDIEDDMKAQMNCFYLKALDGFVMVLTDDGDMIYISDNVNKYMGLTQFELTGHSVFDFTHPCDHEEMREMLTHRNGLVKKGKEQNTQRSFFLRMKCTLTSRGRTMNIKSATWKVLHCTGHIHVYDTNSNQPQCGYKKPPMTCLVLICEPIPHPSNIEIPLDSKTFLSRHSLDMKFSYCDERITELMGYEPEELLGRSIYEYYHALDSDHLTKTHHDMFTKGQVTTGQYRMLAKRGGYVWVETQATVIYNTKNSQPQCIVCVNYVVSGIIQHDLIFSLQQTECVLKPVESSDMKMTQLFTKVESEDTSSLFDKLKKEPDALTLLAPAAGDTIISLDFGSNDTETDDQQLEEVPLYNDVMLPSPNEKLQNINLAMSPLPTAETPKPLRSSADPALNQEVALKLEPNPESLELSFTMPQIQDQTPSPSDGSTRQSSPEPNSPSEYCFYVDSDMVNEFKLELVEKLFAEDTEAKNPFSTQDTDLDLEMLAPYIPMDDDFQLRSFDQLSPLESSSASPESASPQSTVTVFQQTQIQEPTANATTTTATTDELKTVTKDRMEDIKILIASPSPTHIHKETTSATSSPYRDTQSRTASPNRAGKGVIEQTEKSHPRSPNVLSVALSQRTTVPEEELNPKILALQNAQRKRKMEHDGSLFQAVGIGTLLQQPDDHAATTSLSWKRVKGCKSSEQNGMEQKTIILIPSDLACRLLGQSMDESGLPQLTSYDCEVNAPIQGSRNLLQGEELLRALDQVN", "assay": "Inhibition of HIF-1alpha (unknown origin) transcriptional activity expressed in HEK293T cells co-transfected with renilla and HRE-firelfly luciferase incubated for 24 hrs by dual luciferase reporter gene assay", "assay_type": "cell-based", "how_it_was_run": "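HEK293T cells were transfected for 24 h with HIF-1α (P2A), Renilla and HRE-firefly luciferase constructs, then exposed to test compounds for a further 24 h. The firefly signal (luciferin substrate) gave HIF-1 inhibition, normalized to the Renilla signal (coelenterazine substrate). Transcriptional activity was calculated by a formula given in the Supporting Information.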"}, "[3]": {"assay": "Downregulation of VEGF protein expression in HEK293T cells at 50 uM measured after 24 hrs under […] condition by Western blot analysis relative to control", "assay_type": "functional, Homo sapiens, HEK-293T"}, "HEK-293T [4]": {"system": "HEK-293T", "assay": "Downregulation of VEGF mRNA expression in HEK293T cells measured after 24 hrs under hypoxia condition by RT-PCR analysis", "conditions": "Homo sapiens, dose 0.01-50 µM, DDE = dose-dependent effect"}, "HEK-293T [5]": {"system": "HEK-293T", "assay": "Downregulation of PDK1 mRNA expression in HEK293T cells measured after 24 hrs under hypoxia condition by RT-PCR analysis", "conditions": "Homo sapiens, dose 0.01-50 µM, DDE = dose-dependent effect"}}, "data": [{"compound": "O=C(Nc1noc2ccccc12)c1ccccc1", "values": [{"measurement": "Activity", "setting": "HEK-293T [1]", "value": "Non-Toxic"}]}, {"compound": "O=C(Nc1ccccn1)c1noc2ccccc12", "values": [{"measurement": "IC50", "setting": "[2]", "value": 940, "unit": "nM"}, {"measurement": "Activity", "setting": "HEK-293T [1]", "value": "Non-Toxic"}]}, {"compound": "CN(C)c1cccc(NC(=O)c2noc3ccccc23)c1", "values": [{"measurement": "IC50", "setting": "[2]", "value": 7400, "unit": "nM"}, {"measurement": "Activity", "setting": "HEK-293T [1]", "value": "Non-Toxic"}]}, {"compound": "O=C(Nc1cccc(Cl)c1)c1noc2ccccc12", "values": [{"measurement": "IC50", "setting": "[2]", "value": 250, "unit": "nM"}, {"measurement": "Activity", "setting": "HEK-293T [1]", "value": "Non-Toxic"}]}, {"compound": "COC(=O)c1cccc(NC(=O)c2noc3ccccc23)c1", "values": [{"measurement": "IC50", "setting": "[2]", "value": 200, "unit": "nM"}, {"measurement": "Activity", "setting": "HEK-293T [1]", "value": "Non-Toxic"}]}, {"compound": "O=C(c1noc2ccccc12)N1CCCCC1", "values": [{"measurement": "Activity", "setting": "HEK-293T [1]", "value": "Non-Toxic"}]}, {"compound": "O=C(Nc1ccc2ccccc2c1)c1noc2ccccc12", "values": [{"measurement": "IC50", "setting": "[2]", "value": 75, "unit": "nM"}, {"measurement": "Activity", "setting": "HEK-293T [1]", "value": "Non-Toxic"}]}, {"compound": "O=C(Nc1ccc(Cl)cc1)c1noc2ccccc12", "values": [{"measurement": "IC50", "setting": "[2]", "value": 41, "unit": "nM"}, {"measurement": "Activity", "setting": "HEK-293T [1]", "value": "Non-Toxic"}]}, {"compound": "O=C(Nc1ccccc1Cl)c1noc2ccccc12", "values": [{"measurement": "IC50", "setting": "[2]", "value": 2300, "unit": "nM"}, {"measurement": "Activity", "setting": "HEK-293T [1]", "value": "Non-Toxic"}]}, {"compound": "O=C(NC1CCCCC1)c1noc2ccccc12", "values": [{"measurement": "IC50", "setting": "[2]", "value": 5400, "unit": "nM"}, {"measurement": "Activity", "setting": "HEK-293T [1]", "value": "Non-Toxic"}]}, {"compound": "COC(=O)c1ccc(O)c(NC(=O)COc2ccc(C34CC5CC(CC(C5)C3)C4)cc2)c1", "values": [{"measurement": "IC50", "setting": "[2]", "value": 2600, "unit": "nM"}, {"measurement": "Activity", "setting": "HEK-293T [1]", "value": "Non-Toxic"}]}, {"compound": "COc1cccc(NC(=O)c2noc3ccccc23)c1", "values": [{"measurement": "IC50", "setting": "[2]", "value": 170, "unit": "nM"}, {"measurement": "Activity", "setting": "HEK-293T [1]", "value": "Non-Toxic"}]}, {"compound": "O=C(Nc1cccc(-c2ccccc2)c1)c1noc2ccccc12", "values": [{"measurement": "IC50", "setting": "[2]", "value": 1700, "unit": "nM"}, {"measurement": "Activity", "setting": "HEK-293T [1]", "value": "Non-Toxic"}]}, {"compound": "CN(C)c1ccccc1NC(=O)c1noc2ccccc12", "values": [{"measurement": "Activity", "setting": "HEK-293T [1]", "value": "Non-Toxic"}]}, {"compound": "O=C(Nc1cccc([N+](=O)[O-])c1)c1noc2ccccc12", "values": [{"measurement": "IC50", "setting": "[2]", "value": 480, "unit": "nM"}, {"measurement": "Activity", "setting": "HEK-293T [1]", "value": "Non-Toxic"}]}, {"compound": "O=C(Nc1ccccc1)c1ccon1", "values": [{"measurement": "Activity", "setting": "HEK-293T [1]", "value": "Non-Toxic"}]}, {"compound": "CC(=O)c1ccc(NC(=O)c2noc3ccccc23)cc1", "values": [{"measurement": "IC50", "setting": "[2]", "value": 24, "unit": "nM"}, {"measurement": "Activity", "setting": "HEK-293T [1]", "value": "Non-Toxic"}, {"measurement": "Activity", "setting": "[3]", "value": 20, "unit": "%"}, {"measurement": "Activity", "setting": "HEK-293T [4]", "value": "Dde"}, {"measurement": "Activity", "setting": "HEK-293T [5]", "value": "Dde"}]}, {"compound": "O=C(Nc1ccncc1)c1noc2ccccc12", "values": [{"measurement": "IC50", "setting": "[2]", "value": 10000, "unit": "nM"}, {"measurement": "Activity", "setting": "HEK-293T [1]", "value": "Non-Toxic"}]}, {"compound": "O=C1CCCc2cc(NC(=O)c3noc4ccccc34)ccc21", "values": [{"measurement": "IC50", "setting": "[2]", "value": 640, "unit": "nM"}, {"measurement": "Activity", "setting": "HEK-293T [1]", "value": "Non-Toxic"}]}, {"compound": "O=C(Nc1ccc2scnc2c1)c1noc2ccccc12", "values": [{"measurement": "IC50", "setting": "[2]", "value": 42, "unit": "nM"}, {"measurement": "Activity", "setting": "HEK-293T [1]", "value": "Non-Toxic"}]}, {"compound": "CN(C)c1ccc(NC(=O)c2noc3ccccc23)cc1", "values": [{"measurement": "IC50", "setting": "[2]", "value": 24, "unit": "nM"}, {"measurement": "Activity", "setting": "HEK-293T [1]", "value": "Non-Toxic"}, {"measurement": "Activity", "setting": "HEK-293T [4]", "value": "Dde"}, {"measurement": "Activity", "setting": "HEK-293T [5]", "value": "Dde"}]}, {"compound": "COc1ccccc1NC(=O)c1noc2ccccc12", "values": [{"measurement": "IC50", "setting": "[2]", "value": 5500, "unit": "nM"}, {"measurement": "Activity", "setting": "HEK-293T [1]", "value": "Non-Toxic"}]}, {"compound": "COc1ccc(NC(=O)c2noc3ccccc23)cc1", "values": [{"measurement": "IC50", "setting": "[2]", "value": 40, "unit": "nM"}, {"measurement": "Activity", "setting": "HEK-293T [1]", "value": "Non-Toxic"}]}, {"compound": "O=C(Nc1ccccc1)c1noc2ccccc12", "values": [{"measurement": "IC50", "setting": "[2]", "value": 310, "unit": "nM"}, {"measurement": "Activity", "setting": "HEK-293T [1]", "value": "Non-Toxic"}]}, {"compound": "O=C(NCc1ccccc1)c1noc2ccccc12", "values": [{"measurement": "Activity", "setting": "HEK-293T [1]", "value": "Non-Toxic"}]}, {"compound": "CCn1c2ccccc2c2cc(NC(=O)c3noc4ccccc34)ccc21", "values": [{"measurement": "IC50", "setting": "[2]", "value": 810, "unit": "nM"}, {"measurement": "Activity", "setting": "HEK-293T [1]", "value": "Non-Toxic"}]}, {"compound": "CC(=O)c1cccc(NC(=O)c2noc3ccccc23)c1", "values": [{"measurement": "IC50", "setting": "[2]", "value": 640, "unit": "nM"}, {"measurement": "Activity", "setting": "HEK-293T [1]", "value": "Non-Toxic"}]}]}
